From article PMC7141409 (Journal of biomolecular NMR, 2019)

Assays:
[1] = chymotrypsin-based two-step assay; cited from earlier work
[2] = system: ^15N-OsIAA11^72−125 (W104-P105 peptide bond); test: Nzz-exchange: catalyzed cis-trans exchange of W104-P105; type: biochemical, rice
In short: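 15N-labeled OsIAA11 72–125 substrate (800μM) with 16μM enzyme (LRT2 mutant or homolog) in NMR buffer (50mM KCl, 20mM KPO4, 3mM TCEP, 5mM NaN3, 0.1% protease inhibitor cocktail, pH=6.67). Protein concentrations were set by A280 using theoretical extinction coefficients. Nzz-exchange spectra were processed to give the observed cis-trans exchange rate (kexobs) of the W104-P105 bond with uncertainties.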

Row | Substance | Catalytic activity on W-P substrate [1] | Nzz exchange crosspeaks / activity ([2]; 16μM enzyme, 800μM OsIAA11^72–125) | Nzz-measured kexobs ([2]; 1H-15N Nzz exchange, 16μM enzyme, 800μM OsIAA11^72–125, NMR buffer pH=6.67) | Activity relative to WT LRT2 on OsIAA11 ([2]; Nzz, % of WT LRT2 activity)
1 | hCypA W121A: hCypA W121A mutant | negligible catalytic activity |  |  | 
2 | hCypA: human cyclophilin A [reference compound] |  | clear exchange crosspeaks | 0.69 ± 0.04 s⁻¹ | 110%
